Activity calls are given as the source filed them. The calls are words filed in the database; no cut-off is given here.

The text below walks through data of ChEMBL document CHEMBL1123005, “1-Azacycloalkyl-1,4-benzodiazepin-2-ones with antianxiety-antidepressant actions” (J Med Chem, 1985).

For data set [1], the species on record is Rattus norvegicus. Nature of the data set: Displacement of [3H]diazepam binding in rat cerebral cortex homogenates (Experiment 1). It is filed as tissue-based. The method, boiled down: (§1)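 Wistar rat cerebral cortex homogenate incubated with compound and 2 nM [3H]diazepam at 0 °C for 60 min. Bound label trapped on glass filters and counted by scintillation. Ki = IC50/(1 + L/Kd).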
In general terms: In a radioligand displacement assay an active substance lowers the binding of a labelled ligand.

Data set [2] is filed under the species Rattus norvegicus. Kind of data set: Displacement of [3H]diazepam binding to rat cerebral cortex homogenates (Experiment 2). It counts as tissue-based. The method in brief:
as §1

Data set [3] has as its system Mus musculus. Nature of the data set: Effective dose against pentylenetetrazole intoxicity in mice administered through subcutaneous route; NE= no effect at 10 mg/kg. It counts as functional, organism-based. On the set-up: dose 10 mg/kg.
The test system of data set [4] is Mus musculus. Nature of the data set: Effective dose against tetrabenazine induced ptosis in mice administered subcutaneously. It counts as functional. Particulars: sc. The method in brief:
(§2)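 Male DS mice, 20-27 g, groups of five. Compound given po or sc in saline or gum arabic at 0.1 mL/10 g. Tetrabenazine 50 mg/kg sc given 1, 4 or 24 h later. Ptosis scored 1-4 at 1 h after TBZ, with ridit transformation. Dose for 50% prevention by regression.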

Data set [5] concerns Mus musculus. Nature of the data set: Effective dose against pentylenetetrazole intoxicity in mice administered through subcutaneous route; NE = no effect at 10 mg/kg. It is filed as functional, organism-based. On the set-up: dose 10 mg/kg.
Data set [6] has as its target GABA-A receptor; anion channel (Rattus norvegicus) (UniProt O09028+P15431+P18506+P18508+P19969+P20236+P23574+P23576+P28471+P28473+P30191+P62813+P63079+P63138+Q91ZM7+Q9ES14). Nature of the data set: Binding constant was determined by displacing potential to [3H]-diazepam binding in cerebral cortex homogenates of rat. It counts as tissue-based. The method, boiled down:
as §1

For data set [7], the system named is Mus musculus. Kind of data set: Effective dose against tetrabenazine induced ptosis in mice administered orally. It counts as functional. Particulars: Mus musculus, po; read-out: ED50. The method in brief: as §2
Data set [8] relates to Mus musculus. Nature of the data set: Effective dose against pentylenetetrazole intoxicity in mice administered orally. It is filed as functional. Particulars: Mus musculus, po; read-out: ED50.
Data set [9] is filed under the species Rattus norvegicus. Kind of data set: Inhibitory activity against uptake of [3H]norepinephrine into rat brain synaptosomes. It counts as functional. The method, boiled down: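 P2 synaptosomes from male Wistar rat cerebral cortex incubated with [3H]norepinephrine at 37 °C for 20 min, with compound at 5-6 concentrations. Stopped by Krebs-Henseleit dilution and glass-fibre filtration, then scintillation counting. IC50 taken as the concentration giving 50% uptake inhibition.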

In data set [10] the test system is Mus musculus. Nature of the data set: Effective dose against pentylenetetrazole intoxicity in mice administered through subcutaneous route; NE = no effect at dose 10 mg/kg. It is filed as functional, organism-based. Further details: dose 10 mg/kg.
For data set [11], the system named is Mus musculus. Kind of data set: Percent inhibition against tetrabenazine induced ptosis in mice administered subcutaneously at 50 mg/kg. It is filed as functional. Particulars: sc, route subcutaneous. The method, boiled down:
as §2

Data set [12] concerns Mus musculus. Kind of data set: Effective dose against pentylenetetrazole intoxicity in mice administered through subcutaneous route. It counts as functional. Particulars: sc.
In data set [13] the test system is Mus musculus. Nature of the data set: Effective dose against pentylenetetrazole intoxicity in mice administered orally; NE = not effective at dose 50 mg/kg. It counts as functional, organism-based. On the set-up: dose 50 mg/kg.
In data set [14] the test system is Mus musculus. Nature of the data set: Effective dose against pentylenetetrazole intoxicity in mice administered subcutaneously; NE = not effective at dose 10 mg/kg. It is filed as functional, organism-based. Further details: dose 10 mg/kg.
Data set [15] deals with Rattus norvegicus. Kind of data set: Effective dose was evaluated by their anticonflict effect in rats when administered through oral route. It counts as functional. The method in brief: (§3)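 Wistar rats in groups of 5-8, Geller-Seifter conflict procedure. Rats trained to lever-press for food on a variable-interval 60-s schedule. Oral dosing. A dose counted positive when shocks exceeded 12 or shock ratio exceeded 4 over four consecutive tone periods. ED50 with 95% limits by probit.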

Data set [16] relates to Mus musculus. Kind of data set: Percent inhibition against tetrabenazine induced ptosis in mice administered orally at 50 mg/kg. It is filed as functional. Particulars: route oral. The method, boiled down:
as §2

Data set [17] in a line: Acute toxicity was measured in mice after peroral administration. Particulars: mouse, in vivo, po. It is filed as organism-based. The method, boiled down:
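Male DS mice, 20-26 g, given compound orally; mortality checked the day after treatment in groups of 10. LD50 by probit method, or by up-and-down method of Brownlee et al. (n = 5) where estimated.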

Data set [18] concerns Rattus norvegicus. Kind of data set: Effective dose against anticonflict effect in rats when administered through oral route. It counts as functional. The method, boiled down: as §3
The subject of data set [19] is Mus musculus. Nature of the data set: Effective dose against pentylenetetrazole intoxicity in mice administered subcutaneously; NE= no effect at 100 mg/kg. Further details: dose 100 mg/kg. It is filed as functional, organism-based.
Data set [20] deals with Mus musculus. Kind of data set: Effective dose against pentylenetetrazole intoxicity in mice administered orally; NE= no effect at 50 mg/kg. It is filed as functional, organism-based. Further details: dose 50 mg/kg.

Turning to `CN1CCC(N2C(=O)CN=C(c3ccccc3F)c3cc([N+](=O)[O-])ccc32)CC1`, the K2 in [1] was determined as 8.3 µM; in [2], 24 µM. For the same compound, the ED50 result in data set [3] is “inactive”. Moreover, in [4], the ED50 came out at 17.7 mg/kg.

Consider `CN1CCC(N2C(=O)CN=C(c3ccccc3F)c3cccc(Cl)c32)CC1`, for which, in data set [5], the ED50 entry was “inactive”. In data set [6], this compound gave a K2 of 4.7 µM. For the same compound, the 50% effect level in data set [4] (ED50) was put at a dose of 2.66 mg/kg.

With `O=C1CN=C(c2ccccc2Cl)c2cc(F)ccc2N1C1CCNCC1`, the ED50 in data set [7] was found to be 13.5 mg/kg; in data set [8] it was 29.4 mg/kg. In data set [6], the K2 came to 0.012 µM. Further, half-maximal inhibition in [9] (IC50) required 0.877 µM.

Turning to `O=C1C(O)N=C(c2ccccc2F)c2ccccc2N1C1CCNCC1` (configuration not stated), the K2 in data set [6] was determined as 0.36 µM. In [10], the ED50 result was “inactive”. Moreover, the ED50 in [4] was 0.23 mg/kg.

With `O=C1CN=C(c2ccccc2Cl)c2cc(Cl)ccc2N1C1CCNCC1`, the 50% effective dose (ED50) in data set [7] came to 9.59 mg/kg; in [8], 12.9 mg/kg; in [4], 9.94 mg/kg. Moreover, the K2 in data set [6] stood at 0.017 µM. Further, in data set [9], inhibition was half-maximal at 0.562 µM (IC50).

The compound `CCOC(=O)N1CCC(N2C(=O)CN=C(c3ccccc3F)c3cc(Cl)ccc32)CC1` came in with an inhibition in vivo at 50 mg/kg in data set [11] of 67%. In [6], the K2 amounted to 0.038 µM. Further, the median effective dose (ED50) amounted to 11.1 mg/kg in data set [12] and 9.09 mg/kg in data set [8].

`CN1CCC(N2C(=O)CN=C(c3ccccc3)c3ccccc32)CC1`: the values for the median effective dose (ED50) in [7] and in data set [4] were 0.38 mg/kg and 0.26 mg/kg, respectively. Further, the ED50 result in data set [13] and in data set [14] was “inactive” each time.

`O=C1C(O)N=C(c2ccccc2F)c2cc(Cl)ccc2N1C1CCNCC1` (configuration not stated): the ED50 in data set [7] was 6.51 mg/kg; in data set [15] it was 8.8 mg/kg; in data set [8], 12.5 mg/kg. In data set [6], this compound showed a K2 of 0.14 µM.

In turn, `O=C1CN=C(c2ccccc2Cl)c2cc(Cl)ccc2N1C1CCNC1` (configuration not stated) yielded an inhibition in vivo at 50 mg/kg in data set [16] of 34%. The K2 in [6] is 0.027 µM. The values for the ED50 in data set [8] and in [4] were 9.63 mg/kg and 12.6 mg/kg, respectively.

In [16], `O=C1CN=C(c2ccccc2Cl)c2cc(Cl)ccc2N1C1CCCNC1` (configuration not stated) returned an inhibition in vivo at 50 mg/kg of 57%. The K2 in data set [6] amounted to 0.013 µM. Besides, the ED50 in data set [8] came to 16.2 mg/kg.

On to `CN1CCC(N2C(=O)CN=C(c3ccc(F)cc3)c3ccccc32)CC1`, for which the ED50 entry in [5] is “inactive”. This compound showed an inhibition in vivo at 50 mg/kg in [11] of 53%. In data set [6], this compound came in with a K2 of 68 µM.

As to `COc1ccc2c(c1)C(c1ccccc1F)=NCC(=O)N2C1CCN(C)CC1`, the ED50 entry in [5] was “inactive”. For the same compound, the K2 in [6] was found to be 1.26 µM. Also, the 50% effect level in data set [4] (ED50) was put at a dose of 1.24 mg/kg.

As for `CNC1=Nc2ccc(Cl)cc2C(c2ccccc2)=[N+]([O-])C1` [CHLORDIAZEPOXIDE], in data set [7], the ED50 was found to be 2.7 mg/kg. The LD50 in [17] is 877 mg/kg.

Consider `CN1CCC(N2C(=O)CN=C(c3ccccc3Cl)c3cc(F)ccc32)CC1`, for which the median effective dose (ED50) in [7] was determined as 59.3 mg/kg; in data set [8], 5.2 mg/kg. The K2 in [6] was found to be 0.014 µM.

Regarding `CN1CCC(N2C(=O)CN=C(c3ccccc3F)c3cc(F)ccc32)CC1`, the ED50 was 1.62 mg/kg in [7], 11.4 mg/kg in data set [15], 26.9 mg/kg in data set [12] and 0.27 mg/kg in data set [4]. Further, the IC50 in data set [9] was 53.7 µM.

Consider `CN1CCC(N2C(=O)CN=C(c3ccccc3)c3cc(Br)ccc32)CC1`, for which the ED50 in data set [7] amounted to 2.88 mg/kg; in [18], 17.4 mg/kg; in data set [8], 21.4 mg/kg. The same compound had a K2 in data set [6] of 0.415 µM.

Consider `CN1CCC(N2C(=O)CN=C(c3ccccc3F)c3ccc(Cl)cc32)CC1`, for which, in data set [11], the inhibition in vivo at 50 mg/kg came to 34%. Besides, the ED50 result in [19] and in data set [20] was “inactive” throughout. Also, the K2 in data set [6] stood at 0.69 µM.

A word on the ED50: it is the dose that gives a 50% effect, or the effect in half of the subjects. As usually defined, the IC50 is the concentration that inhibits the measured activity by half. A lower IC50 goes with greater potency in that assay. By inhibition in vivo is commonly meant the drop in the measured response relative to a control, in per cent. A word on the LD50: it is the dose at which mortality reaches 50%. Read a low LD50 as a more toxic substance.
